For twelve compounds, IC50, inhibition in vivo and Activity results are on record in ChEMBL document CHEMBL3352165 (Eur J Med Chem, 2014).

Each structure is given as a SMILES string.

In data set [1] the target is Platelet-derived growth factor receptor beta (Homo sapiens, UniProt P09619). Nature of the data set: Inhibition of PDGFRbeta (unknown origin) by ELISA method. Put shortly:
(§1)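 Phosphotyrosine ELISA with purified kinase (20 ng) and 5 µM ATP in buffer (50 mM HEPES pH 7.4, 20 mM MgCl2, 0.1 mM MnCl2, 0.2 mM Na3VO4, 1 mM DTT), 1 h at 37 °C, DMSO ≤1%. Detection by PY99 antibody, then HRP anti-mouse IgG with o-phenylenediamine, A490. IC50 by Logit from at least three independent tests.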
(An ELISA detects its analyte on a solid surface through an enzyme-linked reagent.)

For data set [2], the target named is Mast/stem cell growth factor receptor Kit (Homo sapiens, UniProt P10721). Nature of the data set: Inhibition of c-KIT (unknown origin) by ELISA method. Put shortly: as §1
The target in data set [3] is Epidermal growth factor receptor (Homo sapiens, UniProt P00533). The data set can be described thus: Inhibition of HER1 (unknown origin) assessed as reduction in autophosphorylation by ELISA method.
Epidermal growth factor receptor, sequence (P00533 whole entry): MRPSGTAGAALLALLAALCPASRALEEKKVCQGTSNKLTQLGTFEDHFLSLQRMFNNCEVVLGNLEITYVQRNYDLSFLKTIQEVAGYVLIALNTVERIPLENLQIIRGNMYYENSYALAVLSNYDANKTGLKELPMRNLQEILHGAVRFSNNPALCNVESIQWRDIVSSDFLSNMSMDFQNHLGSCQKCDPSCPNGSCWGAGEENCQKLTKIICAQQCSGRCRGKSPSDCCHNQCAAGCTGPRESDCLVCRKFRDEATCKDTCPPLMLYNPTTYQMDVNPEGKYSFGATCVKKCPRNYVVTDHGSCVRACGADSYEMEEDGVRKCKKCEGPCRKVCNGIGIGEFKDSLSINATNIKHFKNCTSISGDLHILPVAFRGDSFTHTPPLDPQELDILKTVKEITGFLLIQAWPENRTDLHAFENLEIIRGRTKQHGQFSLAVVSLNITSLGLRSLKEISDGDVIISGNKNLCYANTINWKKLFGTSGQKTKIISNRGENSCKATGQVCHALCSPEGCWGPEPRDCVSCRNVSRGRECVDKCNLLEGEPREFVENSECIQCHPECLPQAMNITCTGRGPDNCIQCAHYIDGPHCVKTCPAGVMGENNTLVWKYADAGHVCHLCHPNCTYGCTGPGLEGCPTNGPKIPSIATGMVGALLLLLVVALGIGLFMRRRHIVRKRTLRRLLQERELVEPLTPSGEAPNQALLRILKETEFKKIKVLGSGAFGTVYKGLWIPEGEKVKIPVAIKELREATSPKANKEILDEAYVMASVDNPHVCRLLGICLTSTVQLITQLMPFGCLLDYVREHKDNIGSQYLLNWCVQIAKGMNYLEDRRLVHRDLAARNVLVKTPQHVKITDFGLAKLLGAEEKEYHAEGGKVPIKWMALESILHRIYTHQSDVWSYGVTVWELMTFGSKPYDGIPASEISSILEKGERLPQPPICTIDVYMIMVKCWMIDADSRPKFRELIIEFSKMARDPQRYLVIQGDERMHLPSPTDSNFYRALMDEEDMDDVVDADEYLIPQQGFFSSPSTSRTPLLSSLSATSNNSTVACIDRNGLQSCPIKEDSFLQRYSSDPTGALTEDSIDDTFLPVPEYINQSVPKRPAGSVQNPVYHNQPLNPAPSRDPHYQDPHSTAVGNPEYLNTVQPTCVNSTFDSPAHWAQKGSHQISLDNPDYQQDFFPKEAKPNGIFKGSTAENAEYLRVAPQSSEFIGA
Data set [4] can be described thus: Cytotoxicity against human SKBR3 cells assessed as inhibition of cell growth after 72 hrs by sulforhodamine B assay. It is filed as functional, cell-based. Particulars: SK-BR-3, 72 h. In a few lines:
(§2)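 Cells grown in RPMI-1640 with 5% FBS and plated at 5.0×10^4/ml. Next day exposed to 0.5–5000 ng/ml for 3 days. Survival read by sulforhodamine B staining. IC50 taken from growth curves; mean of at least three determinations.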
In general terms: The SRB assay estimates cell density from bound dye.

Another data set has as its system A-431. Nature of the data set: Cytotoxicity against human A431 cells assessed as inhibition of cell growth after 72 hrs by sulforhodamine B assay. The data set is classed as functional, cell-based. The settings on record: A-431, 72 h. Put shortly:
as §2

The test system of the next data set is BT-474. The data set can be described thus: Cytotoxicity against human BT474 cells assessed as inhibition of cell growth after 72 hrs by sulforhodamine B assay. It is filed as functional, cell-based. The settings on record: BT-474, 72 h. In a few lines:
as §2

The target in data set [5] is Vascular endothelial growth factor receptor 2 (Homo sapiens, UniProt P35968). The data set can be described thus: Inhibition of KDR (unknown origin) by ELISA method. Put shortly:
as §1

The target of data set [6] is Receptor tyrosine-protein kinase erbB-2 (Homo sapiens, UniProt P04626). Nature of the data set: Inhibition of HER2 (unknown origin) assessed as reduction in autophosphorylation by ELISA method. In a few lines: as §1
Receptor tyrosine-protein kinase erbB-2, sequence (P04626 whole entry): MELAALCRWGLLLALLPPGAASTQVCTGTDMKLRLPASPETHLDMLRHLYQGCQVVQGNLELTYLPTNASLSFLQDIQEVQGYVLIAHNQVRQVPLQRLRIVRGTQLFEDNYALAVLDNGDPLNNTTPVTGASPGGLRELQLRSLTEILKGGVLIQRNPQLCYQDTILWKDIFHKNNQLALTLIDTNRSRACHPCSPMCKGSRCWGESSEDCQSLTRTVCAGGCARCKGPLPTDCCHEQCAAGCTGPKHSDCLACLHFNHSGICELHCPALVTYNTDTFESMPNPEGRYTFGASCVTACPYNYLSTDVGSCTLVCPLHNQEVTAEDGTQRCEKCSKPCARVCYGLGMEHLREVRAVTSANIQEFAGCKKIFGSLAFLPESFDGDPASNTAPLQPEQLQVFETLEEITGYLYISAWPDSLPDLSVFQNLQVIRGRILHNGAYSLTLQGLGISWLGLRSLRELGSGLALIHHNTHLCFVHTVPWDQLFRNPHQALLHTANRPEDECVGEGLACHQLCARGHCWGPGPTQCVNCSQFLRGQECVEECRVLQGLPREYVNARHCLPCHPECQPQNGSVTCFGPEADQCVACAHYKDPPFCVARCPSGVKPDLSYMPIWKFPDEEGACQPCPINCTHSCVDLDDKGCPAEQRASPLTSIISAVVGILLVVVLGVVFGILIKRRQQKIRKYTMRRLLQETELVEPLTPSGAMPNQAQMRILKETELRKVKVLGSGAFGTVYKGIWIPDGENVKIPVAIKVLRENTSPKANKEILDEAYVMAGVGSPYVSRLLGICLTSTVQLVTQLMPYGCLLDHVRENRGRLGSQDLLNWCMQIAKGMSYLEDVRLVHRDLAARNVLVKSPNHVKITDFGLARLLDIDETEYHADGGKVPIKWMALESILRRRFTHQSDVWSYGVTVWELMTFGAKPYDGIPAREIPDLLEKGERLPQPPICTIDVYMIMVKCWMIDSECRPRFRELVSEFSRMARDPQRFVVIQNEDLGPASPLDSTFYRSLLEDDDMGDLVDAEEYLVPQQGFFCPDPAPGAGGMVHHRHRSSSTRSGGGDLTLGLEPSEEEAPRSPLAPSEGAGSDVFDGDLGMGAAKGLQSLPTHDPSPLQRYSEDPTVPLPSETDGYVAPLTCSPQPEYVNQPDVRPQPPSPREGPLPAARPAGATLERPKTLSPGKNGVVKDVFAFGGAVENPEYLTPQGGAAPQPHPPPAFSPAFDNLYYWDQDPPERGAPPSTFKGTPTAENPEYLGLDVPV
For another data set, the system named is MCF7. The data set can be described thus: Cytotoxicity against human MCF7 cells assessed as inhibition of cell growth after 72 hrs by sulforhodamine B assay. It is filed as functional, cell-based. Particulars: MCF7, 72 h. Put shortly:
as §2

A short description of data set [7]: Antitumor activity against human Calu3 cells xenografted in BALB/cA mouse assessed as tumor growth inhibition at 200 mg/kg, po. The data set is classed as functional. Particulars: Calu-3, read-out: TGI. In a few lines:
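Female BALB/cA nude mice, 6–7 weeks old, implanted s.c. on midright side with 2×10^6 Calu-3 cells in 0.2 ml PBS. Grouped at 60–150 mm³ tumour volume (6 per treated group, 12 vehicle). Oral dosing in 0.5% CMC with 0.1% Tween-80. Caliper volume = L×W²×0.5; inhibition = (1 − T/C)×100% on relative tumour volume; weight tracked for 21 d.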
Background: Xenograft models place foreign cells or tissue in a host animal.

The next data set has as its system Mus musculus. The data set can be described thus: Toxicity in human Calu3 cells xenografted BALB/cA mouse assessed as body weight loss at 200 mg/kg, po measured every other day for 21 days. The data set is classed as organism-based, Calu-3. Also on record: dose 200 mg/kg, route oral. The settings on record: in vivo, 504 h. In a few lines:
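Female BALB/cA nude mice, 6–7 weeks old, implanted s.c. on the mid-right flank with 2×10^6 Calu-3 cells in 0.2 ml PBS. At 60–150 mm³ tumour volume, mice randomised into six per treatment group (twelve vehicle controls). Oral dosing in 0.5% CMC aqueous solution with 0.1% Tween-80. Body weight recorded every other day for 21 d.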

Vascular endothelial growth factor receptor 2, sequence (P35968 whole entry): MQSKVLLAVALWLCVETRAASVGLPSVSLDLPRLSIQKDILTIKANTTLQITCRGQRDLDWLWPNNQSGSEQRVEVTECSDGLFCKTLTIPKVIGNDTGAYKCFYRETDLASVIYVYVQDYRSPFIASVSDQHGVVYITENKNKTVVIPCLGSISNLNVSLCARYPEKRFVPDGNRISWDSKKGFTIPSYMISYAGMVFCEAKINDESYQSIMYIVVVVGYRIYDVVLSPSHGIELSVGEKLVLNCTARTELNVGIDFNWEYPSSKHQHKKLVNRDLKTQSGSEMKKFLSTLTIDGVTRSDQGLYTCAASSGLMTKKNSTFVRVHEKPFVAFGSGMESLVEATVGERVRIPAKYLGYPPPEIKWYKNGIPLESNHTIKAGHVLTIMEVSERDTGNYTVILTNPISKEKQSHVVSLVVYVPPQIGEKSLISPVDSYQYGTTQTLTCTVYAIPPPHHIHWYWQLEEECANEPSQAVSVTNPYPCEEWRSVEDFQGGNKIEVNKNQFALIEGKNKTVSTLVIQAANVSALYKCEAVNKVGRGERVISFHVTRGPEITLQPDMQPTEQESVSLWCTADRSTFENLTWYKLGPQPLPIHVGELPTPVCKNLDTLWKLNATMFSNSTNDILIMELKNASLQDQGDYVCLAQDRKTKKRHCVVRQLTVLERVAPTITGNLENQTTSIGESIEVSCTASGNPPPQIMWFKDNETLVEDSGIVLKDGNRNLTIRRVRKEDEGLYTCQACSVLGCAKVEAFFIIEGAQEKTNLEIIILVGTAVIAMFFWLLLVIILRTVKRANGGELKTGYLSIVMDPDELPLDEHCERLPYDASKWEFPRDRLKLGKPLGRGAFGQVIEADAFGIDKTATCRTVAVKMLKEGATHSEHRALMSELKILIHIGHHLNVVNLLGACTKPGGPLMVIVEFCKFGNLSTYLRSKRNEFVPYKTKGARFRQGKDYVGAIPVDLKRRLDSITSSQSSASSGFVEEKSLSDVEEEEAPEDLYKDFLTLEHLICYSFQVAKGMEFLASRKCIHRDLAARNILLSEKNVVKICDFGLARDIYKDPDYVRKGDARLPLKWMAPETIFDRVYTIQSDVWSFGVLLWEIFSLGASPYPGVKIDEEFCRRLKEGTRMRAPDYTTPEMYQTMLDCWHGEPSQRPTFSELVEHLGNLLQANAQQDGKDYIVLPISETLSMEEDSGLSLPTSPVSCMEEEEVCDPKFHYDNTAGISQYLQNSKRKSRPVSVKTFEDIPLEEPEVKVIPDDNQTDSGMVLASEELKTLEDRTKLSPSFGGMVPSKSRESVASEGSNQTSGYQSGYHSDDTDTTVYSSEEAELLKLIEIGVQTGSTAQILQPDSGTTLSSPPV
Platelet-derived growth factor receptor beta, sequence (P09619 whole entry): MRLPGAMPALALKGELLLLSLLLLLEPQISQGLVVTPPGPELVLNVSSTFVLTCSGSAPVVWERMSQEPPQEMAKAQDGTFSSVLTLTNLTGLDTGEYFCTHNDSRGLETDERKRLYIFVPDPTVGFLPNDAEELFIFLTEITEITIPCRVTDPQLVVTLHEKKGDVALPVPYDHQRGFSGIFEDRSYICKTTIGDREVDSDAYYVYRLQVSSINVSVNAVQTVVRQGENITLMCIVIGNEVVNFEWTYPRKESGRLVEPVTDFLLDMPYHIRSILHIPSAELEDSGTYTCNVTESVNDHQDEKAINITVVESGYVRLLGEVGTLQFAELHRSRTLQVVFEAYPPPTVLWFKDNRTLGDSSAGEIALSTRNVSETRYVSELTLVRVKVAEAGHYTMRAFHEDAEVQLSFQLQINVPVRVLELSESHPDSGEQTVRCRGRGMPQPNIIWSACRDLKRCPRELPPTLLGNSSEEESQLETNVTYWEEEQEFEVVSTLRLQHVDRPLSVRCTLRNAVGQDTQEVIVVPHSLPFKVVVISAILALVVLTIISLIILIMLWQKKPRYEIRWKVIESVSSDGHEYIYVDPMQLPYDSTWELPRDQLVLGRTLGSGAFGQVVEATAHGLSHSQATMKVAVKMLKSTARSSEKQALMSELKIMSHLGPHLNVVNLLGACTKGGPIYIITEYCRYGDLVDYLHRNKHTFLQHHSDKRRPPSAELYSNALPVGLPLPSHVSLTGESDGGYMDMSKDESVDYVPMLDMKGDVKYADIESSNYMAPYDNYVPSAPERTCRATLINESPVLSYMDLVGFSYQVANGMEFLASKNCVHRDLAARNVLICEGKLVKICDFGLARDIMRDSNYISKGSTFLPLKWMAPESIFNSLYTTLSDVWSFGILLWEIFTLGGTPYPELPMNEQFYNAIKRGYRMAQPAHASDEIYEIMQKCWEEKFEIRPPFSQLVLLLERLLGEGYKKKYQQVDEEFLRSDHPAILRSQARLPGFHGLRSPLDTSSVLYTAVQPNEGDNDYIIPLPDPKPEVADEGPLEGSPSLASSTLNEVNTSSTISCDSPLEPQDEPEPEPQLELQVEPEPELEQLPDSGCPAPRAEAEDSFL

For the compound `CCCCCCOC(=O)N[C@H](CS(C)(=O)=O)c1ccc(-c2ccc3ncnc(Nc4ccc(OCc5cccc(F)c5)c(Cl)c4)c3c2)o1`, the half-inhibitory concentration (IC50) in data set [1] was above 200 µM; in data set [2], above 200 µM; in data set [3], 110 nM; in data set [4], 1050 nM; with A-431, 1200 nM; in the data set on BT-474, 1920 nM. In addition, the IC50 in [5] was above 200 µM; in data set [6] it was 158 nM; with MCF7, above 10 µM.
As to `CS(=O)(=O)C[C@H](N)c1ccc(-c2ccc3ncnc(Nc4ccc(OCc5cccc(F)c5)c(Cl)c4)c3c2)o1`, the half-maximal inhibitory concentration (IC50) was above 200 µM in [1]; above 200 µM in data set [2]; 13.5 nM in data set [3]; 84.1 nM in data set [4]; 632 nM with A-431; 116 nM in the data set with BT-474. Moreover, the figures for the 50% inhibitory concentration (IC50) (in data set [5]; in [6]; in the data set on MCF7) were above 200 µM, 10.6 nM and 9.34 µM, respectively.
As for `CNC(CS(C)(=O)=O)c1ccc(-c2ccc3ncnc(Nc4ccc(OCc5cccc(F)c5)c(Cl)c4)c3c2)o1` (racemic), the IC50 was above 200 µM in data set [1]; above 200 µM in data set [2]; 34.8 nM in data set [3]; 30.1 nM in [4]; 648 nM in the data set with A-431; 76.8 nM in the data set on BT-474. Further, the 50% inhibitory concentration (IC50) was above 200 µM in data set [5], 1 nM in [6] and 6.52 µM with MCF7.
`CCNC(CS(C)(=O)=O)c1ccc(-c2ccc3ncnc(Nc4ccc(OCc5cccc(F)c5)c(Cl)c4)c3c2)o1` (racemic): the IC50 is above 200 µM in [1]; above 200 µM in [2]; 14.7 nM in data set [3]; 33.9 nM in [4]; 884 nM with A-431; 109 nM in the data set with BT-474. In addition, the values for the IC50 (in [5]; in data set [6]; in the data set on MCF7) were above 200 µM, 15.5 nM and 8.73 µM, respectively.
`CCCCOC(=O)N[C@H](CS(C)(=O)=O)c1ccc(-c2ccc3ncnc(Nc4ccc(OCc5cccc(F)c5)c(Cl)c4)c3c2)o1`: the IC50 in data set [1] is above 200 µM; in data set [2], above 200 µM; in [3] it was 92.8 nM; in data set [4] it was 702 nM; with A-431, 1090 nM; in the data set with BT-474, 1000 nM. For the same compound, the IC50 was above 200 µM in [5], 164 nM in data set [6] and 9.21 µM in the data set with MCF7.
With `CS(=O)(=O)CC(N)c1ccc(-c2ccc3ncnc(Nc4ccc(OCc5cccc(F)c5)c(Cl)c4)c3c2)o1` (racemic), the IC50 was above 200 µM in data set [1]; above 200 µM in [2]; 17.6 nM in data set [3]; 26.6 nM in data set [4]; 683 nM with A-431; 75.4 nM in the data set with BT-474. Further, the IC50 was above 200 µM in data set [5], 3.4 nM in data set [6] and 6.62 µM in the data set on MCF7.
As to `CN(C)C(CS(C)(=O)=O)c1ccc(-c2ccc3ncnc(Nc4ccc(OCc5cccc(F)c5)c(Cl)c4)c3c2)o1` (racemic), the IC50 in [1] was above 200 µM; in data set [2], above 200 µM; in data set [3], 6.8 nM; in [4] it was 36.2 nM; in the data set on A-431 it was 604 nM; with BT-474, 48.6 nM. The 50% inhibitory concentration (IC50) is above 200 µM in data set [5], 3.6 nM in [6] and 6.12 µM in the data set with MCF7. Also, in [7], the inhibition in vivo at 200 mg/kg is 58%. Further, in the data set on Mus musculus, the Activity result is given as “Non-toxic”.
On to `CN(C)[C@@H](CS(C)(=O)=O)c1ccc(-c2ccc3ncnc(Nc4ccc(OCc5cccc(F)c5)c(Cl)c4)c3c2)o1`, for which the half-maximal inhibitory concentration (IC50) in [1] was above 200 µM; in data set [2] it was above 200 µM; in data set [3], 30.4 nM; in data set [4], 27.8 nM; with A-431, 768 nM; in the data set with BT-474, 83.2 nM. For the same compound, the results for the IC50 (in data set [5]; in data set [6]; in the data set with MCF7) were above 200 µM, 26.1 nM and 6.67 µM, respectively.
For `CCOC(=O)N[C@H](CS(C)(=O)=O)c1ccc(-c2ccc3ncnc(Nc4ccc(OCc5cccc(F)c5)c(Cl)c4)c3c2)o1`, the IC50 in [1] was above 200 µM; in data set [2], above 200 µM; in [3], 89.6 nM; in data set [4], 106 nM; in the data set on A-431, 884 nM; with BT-474 it was 120 nM. Further, the IC50 is above 200 µM in data set [5], 152 nM in [6] and 8.93 µM in the data set with MCF7.
For `CS(=O)(=O)CCNC(CS(C)(=O)=O)c1ccc(-c2ccc3ncnc(Nc4ccc(OCc5cccc(F)c5)c(Cl)c4)c3c2)o1` (racemic), the concentration for half-maximal inhibition (IC50) in [1] was above 200 µM; in [2] it was above 200 µM; in data set [3] it was 28.7 nM; in [4] it was 123 nM; in the data set with A-431 it was 684 nM; with BT-474, 104 nM. The IC50 was above 200 µM in data set [5], 52.2 nM in data set [6] and 7.01 µM in the data set on MCF7.
In the case of `CS(=O)(=O)CC(NC1CCCCC1)c1ccc(-c2ccc3ncnc(Nc4ccc(OCc5cccc(F)c5)c(Cl)c4)c3c2)o1` (racemic), the IC50 in [1] is above 200 µM; in data set [2], above 200 µM; in data set [3] it was 77.2 nM; in data set [4], 162 nM; with A-431, 773 nM; with BT-474 it was 174 nM. Moreover, the half-maximal inhibitory concentration (IC50) in data set [5] is above 200 µM; in data set [6], 58.6 nM; in the data set with MCF7, 9.13 µM.
For `CC(C)NC(CS(C)(=O)=O)c1ccc(-c2ccc3ncnc(Nc4ccc(OCc5cccc(F)c5)c(Cl)c4)c3c2)o1` (racemic), the IC50 is above 200 µM in data set [1]; above 200 µM in data set [2]; 101 nM in [4]; 623 nM with A-431; 94.4 nM with BT-474; above 200 µM in [5]. Moreover, the IC50 in data set [6] is 48.3 nM; in the data set on MCF7, 6.11 µM.

The IC50 is the concentration that gives 50% inhibition.
